Measured values as given in ChEMBL document CHEMBL3244336, “Antitumor agents. 1. 1,4-Bis[(aminoalkyl)amino]-9,10-anthracenediones” (J Med Chem, 1979).
Activity calls are given as the source filed them.

Key:
P388 [1] = experiment: Antitumor activity against mouse P388 cells allografted in mouse assessed as increase of median life span at 50 mg/kg, ip on day 1, 5 and 9 measured up to 60 days relative to control; type: functional; conditions: route intraperitoneal
Method in brief: (§1)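 BDF1 or CDF1 mice inoculated ip with ascitic P388 leukemia cells. Dosing ip on days 1, 5 and 9. Deaths recorded for 60 days; % increase in median life span over controls. "Cures" are survivors/total at 60 days.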

B16 [2] = experiment: Antitumor activity against mouse B16 cells allografted in BDF1 mouse assessed as increase of median life span at 12.5 mg/kg, ip on day 1 to 9 measured up to 80 days relative to control; type: functional; conditions: route intraperitoneal
B16 [3] = experiment: Antitumor activity against mouse B16 cells allografted in BDF1 mouse assessed as disease cure at 12.5 mg/kg, ip on day 1 to 9 measured up to 80 days; type: functional, organism-based; design: dose 12.5 mg/kg
Method in brief: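 BDF1 mice implanted ip with a homogenate from 0.05 g of tumor. Dosed ip on days 1–9, with deaths recorded for 80 days. "Cures" counted as survivors/total at 80 days.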

B16 [4] = experiment: Antitumor activity against mouse B16 cells allografted in BDF1 mouse assessed as increase of median life span at 25 mg/kg, ip on day 1 to 9 measured up to 80 days relative to control; type: functional; conditions: route intraperitoneal
Method in brief: (§2)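 BDF1 mice implanted ip with a homogenate from 0.05 g of B16 tumor. Test agent given ip on days 1-9. Deaths recorded for 80 days. Result is % increase in median life span over untreated controls. "Cures" are survivors/total at 80 days.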

B16 [5] = experiment: Antitumor activity against mouse B16 cells allografted in BDF1 mouse assessed as disease cure at 25 mg/kg, ip on day 1 to 9 measured up to 80 days; type: functional, organism-based; design: dose 25 mg/kg
Method in brief: (§3)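 BDF1 mice implanted ip with homogenate from 0.05 g of B16 tumor, then dosed ip on days 1-9. Deaths recorded for 80 days; "cures" scored as survivors/total at 80 days.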

P388 [6] = experiment: Antitumor activity against mouse P388 cells allografted in mouse assessed as disease cure at 100 mg/kg, ip on day 1, 5 and 9 measured up to 60 days; type: functional, organism-based; design: dose 100 mg/kg
Method in brief: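 BDF or CDF1 mice injected ip with ascitic leukemia cells, then dosed ip on days 1, 5 and 9. Deaths recorded for 60 days. Read-outs: percent increase in median life span over controls, and "cures" as survivors/total at 60 days.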

P388 [7] = experiment: Antitumor activity against mouse P388 cells allografted in mouse assessed as increase of median life span at 100 mg/kg, ip on day 1, 5 and 9 measured up to 60 days relative to control; type: functional; conditions: route intraperitoneal
P388 [8] = experiment: Antitumor activity against mouse P388 cells allografted in mouse assessed as disease cure at 300 mg/kg, ip on day 1, 5 and 9 measured up to 60 days; type: functional, organism-based; design: dose 300 mg/kg
Method in brief: (§4)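 BDF1 or CDF1 mice inoculated ip with ascitic P388 leukemia cells, dosed ip on days 1, 5 and 9. Deaths recorded for 60 days; "cures" taken as number of survivors/total at 60 days.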

B16 [9] = experiment: Antitumor activity against mouse B16 cells allografted in BDF1 mouse assessed as disease cure at 50 mg/kg, ip on day 1 to 9 measured up to 80 days; type: functional, organism-based; design: dose 50 mg/kg; method in brief: as §3
P388 [10] = experiment: Antitumor activity against mouse P388 cells allografted in mouse assessed as increase of median life span at 300 mg/kg, ip on day 1, 5 and 9 measured up to 60 days relative to control; type: functional; conditions: route intraperitoneal; method in brief: as §1
B16 [11] = experiment: Antitumor activity against mouse B16 cells allografted in BDF1 mouse assessed as increase of median life span at 50 mg/kg, ip on day 1 to 9 measured up to 80 days relative to control; type: functional; conditions: route intraperitoneal; method in brief: as §2
P388 [12] = experiment: Antitumor activity against mouse P388 cells allografted in mouse assessed as increase of median life span at 12.5 mg/kg, ip on day 1, 5 and 9 measured up to 60 days relative to control; type: functional; conditions: route intraperitoneal; method in brief: as §1
B16 [13] = experiment: Antitumor activity against mouse B16 cells allografted in BDF1 mouse assessed as increase of median life span at 3.1 mg/kg, ip on day 1 to 9 measured up to 80 days relative to control; type: functional; conditions: route intraperitoneal; method in brief: as §2
B16 [14] = experiment: Antitumor activity against mouse B16 cells allografted in BDF1 mouse assessed as disease cure at 6.2 mg/kg, ip on day 1 to 9 measured up to 80 days; type: functional, organism-based; design: dose 6.2 mg/kg; method in brief: as §3
P388 [15] = experiment: Antitumor activity against mouse P388 cells allografted in mouse assessed as disease cure at 25 mg/kg, ip on day 1, 5 and 9 measured up to 60 days; type: functional, organism-based; design: dose 25 mg/kg; method in brief: as §4
P388 [16] = experiment: Antitumor activity against mouse P388 cells allografted in mouse assessed as increase of median life span at 25 mg/kg, ip on day 1, 5 and 9 measured up to 60 days relative to control; type: functional; conditions: route intraperitoneal; method in brief: as §1
B16 [17] = experiment: Antitumor activity against mouse B16 cells allografted in BDF1 mouse assessed as increase of median life span at 6.2 mg/kg, ip on day 1 to 9 measured up to 80 days relative to control; type: functional; conditions: route intraperitoneal; method in brief: as §2
P388 [18] = experiment: Antitumor activity against mouse P388 cells allografted in mouse assessed as disease cure at 50 mg/kg, ip on day 1, 5 and 9 measured up to 60 days; type: functional, organism-based; design: dose 50 mg/kg; method in brief: as §4
B16 [19] = experiment: Antitumor activity against mouse B16 cells allografted in BDF1 mouse assessed as increase of median life span at 400 mg/kg, ip on day 1 to 9 measured up to 80 days relative to control; type: functional; conditions: route intraperitoneal; method in brief: as §2
P388 [20] = experiment: Antitumor activity against mouse P388 cells allografted in mouse assessed as increase of median life span at 400 mg/kg, ip on day 1 to 9 measured up to 60 days relative to control; type: functional; conditions: route intraperitoneal
Method in brief: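 BDF1 or CDF1 mice inoculated ip with ascitic P388 leukemia cells. Dosing ip on days 1-9. Deaths followed for 60 days; % increase in median life span over controls.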

B16 [21] = experiment: Antitumor activity against mouse B16 cells allografted in BDF1 mouse assessed as disease cure at 400 mg/kg, ip on day 1 to 9 measured up to 80 days; type: functional, organism-based; design: dose 400 mg/kg; method in brief: as §3
P388 [22] = experiment: Antitumor activity against mouse P388 cells allografted in mouse assessed as disease cure at 400 mg/kg, ip on day 1 to 9 measured up to 60 days; type: functional, organism-based; design: dose 400 mg/kg
Method in brief: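 P388 ascitic leukemia cells given ip to BDF1 or CDF1 mice; ip dosing on days 1-9. Deaths followed for 60 days, cures expressed as survivors/total at 60 days.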

P388 [23] = experiment: Antitumor activity against mouse P388 cells allografted in ip dosed mouse assessed as minimum effective dose administered as single dose; type: functional; conditions: read-out: MED
Method in brief: (§5)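 Drug given ip to P388 tumor-bearing mice, either once as a single dose or once each 4 days for three injections. Minimum effective dose defined as the dose giving 40% increase in life span over control, read from regression lines of log dose-response data.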

P388 [24] = experiment: Antitumor activity against mouse P388 cells allografted in ip dosed mouse assessed as minimum effective dose administered as once each 4 days for 3 total injection; type: functional; conditions: 96 h, read-out: MED; method in brief: as §5
B16 [25] = experiment: Antitumor activity against mouse B16 cells allografted in BDF1 mouse assessed as increase of median life span at 0.8 mg/kg, ip on day 1 to 9 measured up to 80 days relative to control; type: functional; conditions: route intraperitoneal; method in brief: as §2
P388 [26] = experiment: Antitumor activity against mouse P388 cells allografted in mouse assessed as increase of median life span at 5 mg/kg, ip on day 1, 5 and 9 measured up to 60 days relative to control; type: functional; conditions: route intraperitoneal; method in brief: as §1
[27] = Toxicity in […] assessed as maximum tolerated dose administered as single dose; type: organism-based, P388; conditions: mouse, in vivo, ip
[28] = Toxicity in […] assessed as maximum tolerated dose administered as once each 4 days for 3 total injection; type: organism-based, P388; conditions: mouse, in vivo, ip

Structure (SMILES): O=C1c2c(O)ccc(O)c2C(=O)c2c(NCCNCC(O)CO)ccc(NCCNCC(O)CO)c21 (centres undefined)
- ILS at 50 mg/kg (P388 [1]): > 422%
- ILS at 12.5 mg/kg (B16 [2]): 79%
- Activity (B16 [3]): inactive

Structure (SMILES): O=C1c2c(O)ccc(O)c2C(=O)c2c(NCCCNCCO)ccc(NCCCNCCO)c21
- ILS at 25 mg/kg (B16 [4]): 100%
- ILS at 50 mg/kg (P388 [1]): 191%
- Activity (B16 [5]): inactive

Structure (SMILES): O=C1c2c(O)ccc(O)c2C(=O)c2c(NCCN3CCCC3)ccc(NCCN3CCCC3)c21
- Activity (P388 [6]): inactive
- ILS at 12.5 mg/kg (B16 [2]): 58%
- ILS at 100 mg/kg (P388 [7]): 118%
- Activity (B16 [3]): inactive

Structure (SMILES): O=C1c2c(O)ccc(O)c2C(=O)c2c(NCCN3CCCCC3)ccc(NCCN3CCCCC3)c21
- Activity (P388 [8]): inactive
- Activity (B16 [9]): inactive
- ILS at 300 mg/kg (P388 [10]): 40%
- ILS at 50 mg/kg (B16 [11]): 0%

Structure (SMILES): CC(O)CNCCNc1ccc(NCCNCC(C)O)c2c1C(=O)c1c(O)ccc(O)c1C2=O (centres undefined)
- ILS at 12.5 mg/kg (P388 [12]): 255%
- ILS at 3.1 mg/kg (B16 [13]): 240%

Structure (SMILES): O=C1c2ccccc2C(=O)c2c(NCCN(CCO)CCO)ccc(NCCN(CCO)CCO)c21
- Activity (P388 [8]): inactive
- ILS at 300 mg/kg (P388 [10]): 73%
- ILS at 50 mg/kg (B16 [11]): 88%

Structure (SMILES): NCCCNc1ccc(NCCCN)c2c1C(=O)c1c(O)ccc(O)c1C2=O
- Activity (B16 [14]): inactive
- Activity (P388 [15]): inactive
- ILS at 25 mg/kg (P388 [16]): 83%
- ILS at 6.2 mg/kg (B16 [17]): 87%

Structure (SMILES): C[N+](C)(C)CCNc1ccc(NCC[N+](C)(C)C)c2c1C(=O)c1ccccc1C2=O
- Activity (P388 [8]): inactive
- ILS at 300 mg/kg (P388 [10]): 0%

Structure (SMILES): CN(C)CCCNc1ccc(NCCCN(C)C)c2c1C(=O)c1c(O)ccc(O)c1C2=O
- ILS at 25 mg/kg (B16 [4]): 25%
- ILS at 50 mg/kg (P388 [1]): 29%
- Activity (P388 [18]): inactive
- Activity (B16 [5]): inactive

Structure (SMILES): O=C1c2ccccc2C(=O)c2c(NCCN3CCOCC3)ccc(NCCN3CCOCC3)c21
- ILS at 400 mg/kg (B16 [19]): 33%
- ILS at 400 mg/kg (P388 [20]): 119%
- Activity (B16 [21]): inactive
- Activity (P388 [22]): inactive

Structure (SMILES): COc1cccc2c1C(=O)c1c(O)c3c(c(O)c1C2=O)C[C@@](O)(C(=O)CO)C[C@@H]3O[C@H]1C[C@H](N)[C@H](O)[C@H](C)O1 [DOXORUBICIN]
- minimal effective dose (P388 [23]): 0.35 mg/kg
- minimal effective dose (P388 [24]): 0.14 mg/kg
- ILS at 0.8 mg/kg (B16 [25]): 275%
- ILS at 5 mg/kg (P388 [26]): 159%
- MTD [27]: 13.1 mg/kg
- MTD at 96 h [28]: 2.7 mg/kg
